The MIC is the lowest concentration found to suppress growth. The IC50 is the concentration that gives 50% inhibition.

A short description of test [1]: Antifungal activity against Phytophthora parasitica var. nicotianae after 4 to 14 days by serial dilution method. Format: functional. The method, boiled down:
(§1)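 Fungal strains kept on potato dextrose agar. Antifungal activity tested following NCCLS recommendations, with MIC values as the read-out. Prochloraz served as positive control.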

The nature of test [2]: Cytotoxicity against human MCF7 cells assessed as decrease in cell viability after 6 days by MTT assay. The format is functional, cell-based. To be noted: MCF7, 144 h. The gist of the method: (§2)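 Cell lines from College of Pharmacy, Hebei University, grown in DMEM with 5% fetal bovine serum at 37 °C under 5% CO2. Viability read by MTT method, IC50 values derived. Epirubicin served as positive control.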
(Tetrazolium assays rely on reduction of a dye to a coloured formazan, in cell work by metabolically active cells.)

The test system of the next test is Colletotrichum truncatum. Kind of test: Antifungal activity against Colletotrichum capsici after 4 to 14 days by serial dilution method. The format is functional. The method, boiled down: as §1
The nature of test [3]: Antifungal activity against Bipolaris oryzae after 4 to 14 days by serial dilution method. The format is functional. The gist of the method:
(§3)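 Fungus maintained on potato dextrose agar. Antifungal activity determined as MIC following NCCLS (National […] for Clinical Laboratory Standards) recommendations, with prochloraz as the reference antifungal.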

Test [4] can be described thus: Cytotoxicity against human HeLa cells assessed as decrease in cell viability after 6 days by MTT assay. Particulars: 144 h. Format: functional, cell-based. The method, boiled down:
as §2

A short description of test [5]: Antifungal activity against Pestallozzia theae after 4 to 14 days by serial dilution method. The format is functional. The gist of the method:
as §1

The next test deals with Alternaria citri. Description: Antifungal activity against Alternaria citri after 4 to 14 days by serial dilution method. Format: functional. The gist of the method:
as §3

A short description of test [6]: Antifungal activity against Diaporthe medusaea nitschke after 4 to 14 days by serial dilution method. The format is functional. To be noted: Diaporthe rudis. The gist of the method: as §1
A short description of test [7]: Cytotoxicity against human A549 cells assessed as decrease in cell viability after 6 days by MTT assay. Particulars: A549, 144 h. The format is functional, cell-based. The method, boiled down: as §2
Another test relates to Alternaria brassicicola. Description: Antifungal activity against Alternaria brassicicola after 4 to 14 days by serial dilution method. The format is functional. The gist of the method:
as §1

The nature of test [8]: Antifungal activity against Ceratocystis paradoxa moreau after 4 to 14 days by serial dilution method. Format: functional. To be noted: Thielaviopsis. The method, boiled down: as §1
A short description of test [9]: Antifungal activity against Exserohilum turcicum after 4 to 14 days by serial dilution method. The format is functional. Particulars: Setosphaeria turcica. The gist of the method:
as §1

In brackets after ≈: the same amount, converted by molar mass.

For `COC1=CC(=O)C[C@H]2CC(=O)c3cccc(O)c3[C@@]12O`, the MIC (in test [1]; against Colletotrichum truncatum; in test [3]; in test [5]; in the test with Alternaria citri; in [6]) was > 400 µM in each case. Moreover, the MIC (with Alternaria brassicicola; in test [8]; in [9]) was > 400 µM in each case. The IC50 in test [2], in test [4] and in test [7] was > 10 µM in each case.
As to `COc1c(O)cc2ccc3cc(O)ccc3c2c1OC` [NUDOL], the MIC (in [1]; against Colletotrichum truncatum; in test [3]; in test [5]; in the test with Alternaria citri; in test [6]) was > 400 µM each time. Further, the MIC (with Alternaria brassicicola; in [8]; in [9]) was > 400 µM in each case. The IC50 in test [2], in test [4] and in [7] was > 10 µM in each case.
For `COc1cc(O)c2c(c1)CCc1cc(O)ccc1-2` [LUSIANTHRIDIN], the minimum inhibitory concentration (MIC) (in test [1]; in the test on Colletotrichum truncatum; in test [3]; in test [5]; with Alternaria citri; in [6]) was > 400 µM throughout. Moreover, the MIC (with Alternaria brassicicola; in test [8]; in test [9]) was > 400 µM each time. Besides, the IC50 in [2], in test [4] and in test [7] was > 10 µM each time.
For the compound `COc1c(O)cc2ccc3c(OC)c(O)ccc3c2c1OC`, the MIC (in [1]; against Colletotrichum truncatum; in test [3]; in test [5]; against Alternaria citri; in test [6]) was > 400 µM each time. Moreover, the MIC (in the test on Alternaria brassicicola; in test [8]; in test [9]) was > 400 µM throughout. The IC50 in test [2], in [4] and in [7] was > 10 µM in each case.
In the case of `COc1cc(O)cc(CCc2ccccc2)c1`, the MIC in [1] is 219 µM (≈ 50.1 µg/mL); in the test on Colletotrichum truncatum it was 110 µM (≈ 25 µg/mL); in [3], 110 µM (≈ 25 µg/mL); in [5], 219 µM (≈ 50.1 µg/mL); with Alternaria citri, 110 µM (≈ 25 µg/mL); in test [6], 219 µM (≈ 50.1 µg/mL). The MIC with Alternaria brassicicola was > 400 µM; in test [8] it was 110 µM (≈ 25 µg/mL); in test [9], 110 µM (≈ 25 µg/mL). Moreover, the IC50 in [2], in test [4] and in [7] was > 10 µM throughout.
As for `O=C1C=CC(=O)C2=C1CCc1cc(O)ccc12`, the MIC (in test [1]; with Colletotrichum truncatum; in test [3]; in test [5]; in the test with Alternaria citri; in test [6]) was > 400 µM throughout. Further, the MIC (against Alternaria brassicicola; in [8]; in [9]) was > 400 µM throughout. For the same compound, the IC50 in [2], in test [4] and in [7] was > 10 µM each time.
With `COC1=CC(=O)C[C@]2(CCc3cccc(O)c32)C1=O`, the MIC (in test [1]; in the test on Colletotrichum truncatum; in test [3]; in test [5]; in the test on Alternaria citri; in test [6]) was > 400 µM in each case. In addition, the MIC (in the test with Alternaria brassicicola; in test [8]; in test [9]) was > 400 µM throughout. In addition, the IC50 is 9.4 µM in test [2], 9.8 µM in test [4] and 9.9 µM in test [7].
As for `COc1cc(O)cc(CCc2ccc(O)c(OC)c2)c1` [GIGANTOL], the MIC in [1] was 365 µM (≈ 100 µg/mL); against Colletotrichum truncatum, 91.2 µM (≈ 25 µg/mL); in test [3], 182 µM (≈ 50 µg/mL); in test [5], 91.2 µM (≈ 25 µg/mL); against Alternaria citri it was 91.2 µM (≈ 25 µg/mL); in test [6], 91.2 µM (≈ 25 µg/mL). Further, the MIC in the test on Alternaria brassicicola is 182 µM (≈ 50 µg/mL); in test [8], 91.2 µM (≈ 25 µg/mL); in [9], 182 µM (≈ 50 µg/mL). The 50% inhibitory concentration (IC50) in test [2], in test [4] and in test [7] was > 10 µM throughout.

For the origin of these results see ChEMBL document CHEMBL3860028, “Bioactive Phenanthrene and Bibenzyl Derivatives from the Stems of Dendrobium nobile” (J Nat Prod, 2016).
